Assay: Sweetness potency relative to 5-10% of sucrose
Assay type: functional
Summary of the method: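 Human taste panel: five to ten expert male panelists tasted and spat 10 mL of sweetener solution, rating sweetness potency and quality against five sucrose standards (0.04 M/1.4% to 0.35 M/12.0%). Test solution generally equivalent to 5–10% sucrose. Potency = equi-sweet sucrose concentration divided by actual sweetener concentration; mean ± 95% confidence limit. Acute oral rat toxicity tested first.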

Row | SMILES | Potency
1 | CC1(C)CCC(C)(C)C1OC(=O)[C@H](NC(=O)[C@@H](N)CC(=O)O)c1ccccc1 | 190
2 | CC1(C)C2CC[C@](C)(C2)[C@@H]1OC(=O)[C@H](NC(=O)[C@@H](N)CC(=O)O)c1ccccc1 (stereo in doubt; 29) | 1200
3 | CC1(C)SC(C)(C)C1OC(=O)[C@H](NC(=O)[C@@H](N)CC(=O)O)c1ccccc1 | 300
4 | CC12CCC(O1)C(C)(C)C2COC(=O)[C@H](NC(=O)[C@@H](N)CC(=O)O)c1ccccc1 (stereo partly specified) | 0
5 | CC12CCC(C1)C(C)(C)C2OC(=O)[C@H](NC(=O)[C@@H](N)CC(=O)O)c1ccc(O)cc1 (stereo partly specified) | 420
6 | CC1(C)C2CCC1(C)C(OC(=O)[C@H](NC(=O)[C@@H](N)CC(=O)O)c1ccccc1)C2 (stereo partly specified) | 0
7 | N[C@@H](CC(=O)O)C(=O)N[C@@H](C(=O)OC1CC2CCC1C2)c1ccccc1 (stereo in doubt; 28) | 180
8 | CC(OC(=O)[C@H](NC(=O)[C@@H](N)CC(=O)O)c1ccccc1)C(C)(C)C (stereo partly specified) | 30
9 | CC1CCCC(C)C1OC(=O)[C@H](NC(=O)[C@@H](N)CC(=O)O)c1ccccc1 (stereo partly specified) | 210
10 | COC(=O)C(NC(=O)[C@@H](N)CC(=O)O)C(=O)O[C@@H]1C(C)(C)C2CC[C@]1(C)C2 (stereo partly specified) | 50000
11 | N[C@@H](CC(=O)O)C(=O)N[C@@H](C(=O)OC1C2CC3COC1C3C2)c1ccccc1 (stereo partly specified) | 80
12 | CC12CC(O)C(C1)C(C)(C)C2OC(=O)[C@H](NC(=O)[C@@H](N)CC(=O)O)c1ccccc1 (stereo partly specified) | 100
13 | CC12CCC(C1)C(C)(C)C2OC(=O)[C@H](NC(=O)[C@@H](N)CC(=O)O)c1ccccc1F (stereo partly specified) | 720
14 | CC1CCC(C)C1OC(=O)[C@H](NC(=O)[C@@H](N)CC(=O)O)c1ccccc1 (stereo partly specified) | 380
15 | N[C@@H](CC(=O)O)C(=O)N[C@@H](C(=O)OC1CC2CCC1C2)c1ccccc1 (stereo in doubt; 26) | 20
16 | CC1(OC(=O)[C@H](NC(=O)[C@@H](N)CC(=O)O)c2ccccc2)CC2CCC1C2 (stereo partly specified) | 40

Reference: ChEMBL document CHEMBL1125109, “High potency dipeptide sweeteners. 1. L-aspartyl-D-phenylglycine esters” (J Med Chem, 1990)
